In ChEMBL document CHEMBL1687745 (Antimicrob Agents Chemother, 2009):
≈ marks a conversion by molar mass, not a printed value. Calls of active or inactive are those of the source. The rule behind the calls is not given here.

Legend:
Yersinia pestis = test: Antimicrobial activity against Yersinia pestis by broth microdilution method; type: functional
Burkholderia cepacia = test: Antimicrobial activity against Burkholderia cepacia clinical isolate by broth microdilution method; type: functional
In short: (§1)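 Broth microdilution. Log-phase cultures (5 × 10^5 CFU/ml) seeded in 96-well plates with compound from 0 to 20 µM or 1% DMSO control. Incubated at 37°C for 16 to 20 h. Growth read as absorbance at 600 nm.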

Klebsiella pneumoniae = test: Antimicrobial activity against Klebsiella pneumoniae 5657 by broth microdilution method; type: functional; in short: as §1
Staphylococcus aureus [1] = test: Antimicrobial activity against methicillin-resistant Staphylococcus aureus 1094 by broth microdilution method; type: functional
Staphylococcus aureus [2] = test: Antimicrobial activity against Staphylococcus aureus ATCC 25923 by broth microdilution method; type: functional; in short: as §1
[3] = test system: Mycolicibacterium smegmatis; test: Antimicrobial activity against Mycobacterium smegmatis 700009 by broth microdilution method; type: functional; in short: as §1
Bacillus anthracis [4] = test: Protection against Bacillus anthracis Sterne spores induced cell death in mouse J774A1 cells assessed as live viable cells at 10 uM by Sytox green dye staining assay relative to untreated control; type: functional, J774.A1
Bacillus pumilus = test: Antimicrobial activity against Bacillus pumilus clinical isolate by broth microdilution method; type: functional; in short: as §1
Staphylococcus aureus [5] = test: Antibacterial activity against MBX 1090 resistant Staphylococcus aureus NCTC8325 isolates selected on 10 to 12 days of serial passage through MBX 1090; type: functional
In short: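 Eight independent S. aureus NCTC8325 cultures were grown with compound at 0.125× to 128× MIC. Each day, cells were passaged from the highest-concentration well still showing >50% of untreated growth, for up to 20 days. Colonies isolated from resistant cultures were confirmed by MIC assay.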

Bacillus anthracis [6] = test: microbe, parasite or virus in culture; details: Ames
Burkholderia mallei = test: Antimicrobial activity against Burkholderia mallei ATCC 23344 by broth microdilution method; type: functional
[7] = Cytotoxicity against human HeLa cells after 3 days by MTS assay in presence of 10% fetal calf serum; type: cell-based
Bacillus anthracis [8] = test: Protection against Bacillus anthracis Sterne spores induced cell death in mouse J774A1 cells assessed as dead cells at 10 uM by Sytox green dye staining assay relative to untreated control; type: functional, J774.A1
Enterococcus faecalis [9] = test: Antimicrobial activity against Enterococcus faecalis 29212 clinical isolate by broth microdilution method; type: functional
Bacillus subtilis [10] = test: Inhibition of DNA synthesis in Bacillus subtilis BD54 at 5 X MIC by [3H]thymidine incorporation assay; type: functional, organism-based
In short: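 Precursors were [methyl-3H]thymidine (DNA), [5-3H]uridine (RNA), L-[4,5-3H]leucine (protein) and N-acetyl-D-[1-3H]glucosamine (cell wall). Samples taken over time, precipitated with equal volume of ice-cold 20% TCA, filtered on glass fibre, and counted. cpm plotted against time.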

[11] = test system: Mycolicibacterium smegmatis; test: Antimicrobial activity against Mycobacterium smegmatis 19420 by broth microdilution method; type: functional; in short: as §1
Bacillus anthracis [12] = test: Antimicrobial activity against Bacillus anthracis Sterne vegetative cells by broth microdilution method; type: functional
Enterococcus faecalis [13] = test: Antimicrobial activity against vancomycin-resistant Enterococcus faecalis ATCC 51575 by broth microdilution method; type: functional
Bacillus subtilis [14] = test: Effect on bacterial membrane permeability in Bacillus subtilis BD54 upto 10 times MIC using DiSC3 fluorescent dye staining based fluorimetric assay; type: functional, organism-based
In short: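 B. subtilis BD54 grown in LB to OD600 0.4–0.5, washed, and resuspended to OD600 0.1 in 5 mM HEPES pH 7.4 with 20 mM glucose. Loaded with 1 µM DiSC3(5) for 10 min at room temperature, then 100 mM KCl added. […] Fluorescence read at 5 min (ex 622, em 670 nm). DNP 200 µg/ml positive control; mean ± SD of 8 wells.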

HeLa = test: Effect on cell membrane integrity in human HeLa cells assessed as lactate dehydrogenase release at 32 times MIC against Staphylococcus aureus by CytoTox ONE homogenous membrane integrity assay; type: cell-based
In short: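 Confluent HeLa cells in DMEM treated for 1 h with a range of compound concentrations, 1% DMSO final. […] LDH activity in the supernatant measured by a membrane-integrity kit.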

Bacillus anthracis [15] = test: Antimicrobial activity against Bacillus anthracis Vollum clinical isolate by broth microdilution method; type: functional
Bacillus anthracis [16] = test: microbe, parasite or virus in culture; details: Ames; remark: listed apart in the source
[17] = test system: Mycolicibacterium smegmatis; test: Antimicrobial activity against Mycobacterium smegmatis 35798 by broth microdilution method; type: functional; in short: as §1
Enterococcus faecium = test: Antimicrobial activity against vancomycin-resistant Enterococcus faecium B42762 by broth microdilution method; type: functional
Brevibacillus brevis = test: Antimicrobial activity against Bacillus brevis clinical isolate by broth microdilution method; type: functional; in short: as §1
Escherichia coli = test: Antimicrobial activity against Escherichia coli J53 clinical isolate by broth microdilution method; type: functional
Bacillus anthracis [18] = test: Antimicrobial activity against Bacillus anthracis Ames by broth microdilution method in presence of 10% fetal calf serum; type: functional
Bacillus subtilis [19] = test: Antimicrobial activity against Bacillus subtilis clinical isolate by broth microdilution method; type: functional
Staphylococcus aureus [20] = test: Antimicrobial activity against methicillin-resistant Staphylococcus aureus clinical isolate by broth microdilution method; type: functional
Bacillus anthracis [21] = test: Inhibition of spore germination in Bacillus anthracis Sterne spores at MIC after 4 hrs; type: functional, organism-based
[22] = test system: Burkholderia thailandensis; test: Antimicrobial activity against Burkholderia thailandensis by broth microdilution method; type: functional
Priestia megaterium = test: Antimicrobial activity against Bacillus megaterium clinical isolate by broth microdilution method; type: functional
Bacillus anthracis [23] = test: Antibacterial activity against Bacillus anthracis Ames spores infected in C57BL/6 mouse assessed as mouse survival rate at 1 mg/kg, ip for 5 days every 6 hrs administered 6 hrs post bacterial challenge measured up to 20 days post infection; type: functional; details: route intraperitoneal
[24] = test system: Burkholderia pseudomallei; test: Antimicrobial activity against Burkholderia pseudomallei DD503 by broth microdilution method; type: functional
Bacillus licheniformis = test: Antimicrobial activity against Bacillus licheniformis clinical isolate by broth microdilution method; type: functional
Enterococcus faecalis [25] = test: Antimicrobial activity against Enterococcus faecalis clinical isolate by broth microdilution method; type: functional; in short: as §1
Pseudomonas aeruginosa = test: Antimicrobial activity against Pseudomonas aeruginosa PAO1 by broth microdilution method; type: functional; in short: as §1
Bacillus anthracis [26] = test: Antimicrobial activity against Bacillus anthracis Sterne spores by broth microdilution method; type: functional
Staphylococcus aureus [27] = test: Antimicrobial activity against Staphylococcus aureus by broth microdilution method; type: functional; in short: as §1
Staphylococcus aureus [28] = test: Antibacterial activity against Staphylococcus aureus Smith infected in Swiss Webster mouse assessed as assessed as protection against microbe-induced mortality at 10 mg/kg, iv administered as single dose 15 mins post bacterial challenge measured 48 hrs post infection; type: functional
In short: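 Swiss Webster mice (n = 10/group) were challenged i.p. with 8.3 × 10^8 CFU. After 15 min they received a single i.v. dose in 10% dimethyl acetamide–5% dextrose in water (pH 4.0), alongside vehicle and daptomycin (10 mg/kg) controls. Survival was followed for 48 h.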

Structure (SMILES): C(=C\c1cc2ccc(C3=NCCN3)cc2[nH]1)/c1cc2ccc(C3=NCCN3)cc2[nH]1
- MIC (Yersinia pestis): 13 µg/mL (≈ 33 µM)
- MIC (Burkholderia cepacia): 19 µg/mL (≈ 48.2 µM)
- MIC (Klebsiella pneumoniae): 1.3 µg/mL (≈ 3.3 µM)
- MIC (Staphylococcus aureus [1]): 0.6 µg/mL (≈ 1.52 µM)
- MIC (Staphylococcus aureus [2]): 0.9 µg/mL (≈ 2.28 µM)
- MIC [3]: 0.2 µg/mL (≈ 0.507 µM)
- Activity (Bacillus anthracis [4]): 73%
- MIC (Bacillus pumilus): 0.2 µg/mL (≈ 0.507 µM)
- MIC (Staphylococcus aureus [5]): 16 µg/mL (≈ 40.6 µM)
- MBC (Bacillus anthracis [6]): 2.3 µg/mL (≈ 5.83 µM)
- MIC (Bacillus anthracis [6]): 0.6 µg/mL (≈ 1.52 µM)
- MIC (Burkholderia mallei): 1.6 µg/mL (≈ 4.06 µM)
- CC50 at 72 h [7]: 10 µg/mL
- Activity (Bacillus anthracis [8]): 27%
- MIC (Enterococcus faecalis [9]): 0.3 µg/mL (≈ 0.76 µM)
- inhibition (Bacillus subtilis [10]): Active
- MIC [11]: 0.2 µg/mL (≈ 0.507 µM)
- MIC (Bacillus anthracis [12]): 1.2 µg/mL (≈ 3.04 µM)
- MIC (Enterococcus faecalis [13]): 0.6 µg/mL (≈ 1.52 µM)
- Activity (Bacillus subtilis [14]): Active
- Activity (HeLa): Non-toxic
- MBC (Bacillus anthracis [15]): 1.2 µg/mL (≈ 3.04 µM)
- MIC (Bacillus anthracis [15]): 0.6 µg/mL (≈ 1.52 µM)
- MIC (Bacillus anthracis [16]): 0.2 µg/mL (≈ 0.507 µM)
- MIC [17]: 0.1 µg/mL (≈ 0.253 µM)
- MIC (Enterococcus faecium): 0.3 µg/mL (≈ 0.76 µM)
- MIC (Brevibacillus brevis): 0.6 µg/mL (≈ 1.52 µM)
- MIC (Escherichia coli): 0.6 µg/mL (≈ 1.52 µM)
- MIC (Bacillus anthracis [18]): 0.6 µg/mL
- MIC (Bacillus subtilis [19]): 0.3 µg/mL (≈ 0.76 µM)
- MIC (Staphylococcus aureus [20]): 2.3 µg/mL (≈ 5.83 µM)
- inhibition (Bacillus anthracis [21]): inactive
- MIC [22]: 19 µg/mL (≈ 48.2 µM)
- MIC (Priestia megaterium): 0.6 µg/mL (≈ 1.52 µM)
- survival at 1 mg/kg (Bacillus anthracis [23]): 100%
- MIC [24]: 3.1 µg/mL (≈ 7.86 µM)
- MIC (Bacillus licheniformis): 2.3 µg/mL (≈ 5.83 µM)
- MIC (Enterococcus faecalis [25]): 0.6 µg/mL (≈ 1.52 µM)
- MIC (Pseudomonas aeruginosa): 25 µg/mL (≈ 63.4 µM)
- MIC (Bacillus anthracis [26]): 0.3 µg/mL (≈ 0.76 µM)
- MIC (Staphylococcus aureus [27]): 1.2 µg/mL (≈ 3.04 µM)
- survival at 10 mg/kg (Staphylococcus aureus [28]): 80%
